# Source: ChEMBL document CHEMBL3758101, “Synthesis and biological evaluation of fluorinated 1,5-diarylpyrrole-3-alkoxyethyl ether derivatives as selective COX-2 inhibitors endowed with anti-inflammatory activity” (Eur J Med Chem, 2016)
# The source made the active and inactive calls.
# How the values were obtained:
# [1] = tested on: Mus musculus; assay: Antinociceptive activity in CD1 albino mouse model of acetic acid-induced visceral pain assessed as number of writhes at 3 mg/kg, po pretreated for 30 mins before acetic acid challenge measured after 5 mins (reference value: 30.5 +/- 1.7); assay type: functional
# [2] = tested on: Mus musculus; assay: Antinociceptive activity in CD1 albino mouse model of acetic acid-induced visceral pain assessed as number of writhes at 10 mg/kg, po pretreated for 30 mins before acetic acid challenge measured after 5 mins (reference value: 30.5 +/- 1.7); assay type: functional
# [3] = tested on: Mus musculus; assay: Antinociceptive activity in po dosed CD1 albino mouse model of acetic acid-induced visceral pain assessed as number of writhes pretreated for 30 to 60 mins before acetic acid challenge measured after 5 mins; assay type: functional, organism-based
# [4] = tested on: Rattus norvegicus; assay: Antihyperalgesic effect in Sprague-Dawley rat model of monosodium iodoacetate-induced osteoarthritis assessed as withdrawal threshold at 3 mg/kg, ip administered 14 days post MIA challenge measured after 30 mins by paw pressure test (reference value: 37.8 +/- 3.3 g); assay type: functional
# Summary of the method: (§1)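 Male Sprague–Dawley rats (200–250 g). MIA (2 mg/25 µL) was injected into the left tibiotarsal joint on day 0 under 2% isoflurane; controls received 25 µL saline. On day 14 compound or vehicle was given at time 0. Paw pressure threshold (g) was read with an analgesimeter using a blunt conical probe on the dorsal paw at 30, 60, 90 and 120 min. Mean ± s.e.m., 6 rats.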
# [5] = tested on: Rattus norvegicus; assay: Antihyperalgesic effect in Sprague-Dawley rat model of monosodium iodoacetate-induced osteoarthritis assessed as withdrawal threshold at 10 mg/kg, ip administered 14 days post MIA challenge measured after 30 mins by paw pressure test (reference value: 37.8 +/- 3.3 g); assay type: functional; summary of the method: as §1
# [6] = tested on: HaCaT; assay: Antiproliferative activity against human HaCaT cells at 50 uM after 24 hrs by BrdU incorporation assay; assay type: functional, cell-based
# Summary of the method: (§2)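 HaCaT human keratinocytes were grown in high-glucose DMEM with 10% FBS and 2 mM L-glutamine at 37 °C and 5% CO2 to 80% confluency. Cells were treated 24 h with compound at 1, 10 or 50 µM (final DMSO ≤0.1%). Proliferation was read by BrdU incorporation as % of DMSO control; three experiments.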
# [7] = tested on: HaCaT; assay: Antiproliferative activity against human HaCaT cells at 1 uM after 24 hrs by BrdU incorporation assay; assay type: functional, cell-based; summary of the method: as §2
# [8] = tested on: Rattus norvegicus; assay: Antiinflammatory activity in Sprague-Dawley rat model of carrageenan-induced paw edema assessed as paw volume at 3 mg/kg, po administered 2 hrs post carrageenan challenge measured after 90 mins by plethysmometry (reference value: 37.2 +/- 3.4 ml); assay type: functional
# [9] = tested on: Rattus norvegicus; assay: Antiinflammatory activity in Sprague-Dawley rat model of carrageenan-induced paw edema assessed as paw volume at 3 mg/kg, po administered 2 hrs post carrageenan challenge measured after 120 mins by plethysmometry (reference value: 34.5 +/- 4.4 ml); assay type: functional
# [10] = tested on: Rattus norvegicus; assay: Antiinflammatory activity in Sprague-Dawley rat model of carrageenan-induced paw edema assessed as volume of paw edema at 10 mg/kg, po administered 2 hrs post carrageenan challenge measured after 60 mins by plethysmometry (reference value: 2.73 +/- 0.07 ml); assay type: functional
# [11] = tested on: Rattus norvegicus; assay: Antihyperalgesic activity in Sprague-Dawley rat model of carrageenan-induced inflammatory pain assessed as paw pressure threshold at 3 mg/kg, po administered 2 hrs post carrageenan challenge measured after 30 mins by paw pressure test (reference value: 34.1 +/- 2.3 g)
# [12] = tested on: Rattus norvegicus; assay: Antihyperalgesic activity in Sprague-Dawley rat model of carrageenan-induced inflammatory pain assessed as paw pressure threshold at 3 mg/kg, po administered 2 hrs post carrageenan challenge measured after 60 mins by paw pressure test (reference value: 35.4 +/- 3.6 g)
smiles,measurement,setting,value
Cc1c(CCOCCCF)cc(-c2ccc(S(C)(=O)=O)cc2)n1-c1ccc(F)cc1,Activity,[1],21.8
same,Activity,[2],11.4
same,Activity,[3],Dose-dependent effect
same,Activity,[4],47.9 g
same,Activity,[5],50.3 g
same,Activity,[6],Active
same,Activity,[7],inactive
same,Activity,[8],44.8 g
same,Activity,[9],36.2 g
same,Activity,[10],2.15 mL
same,Activity,[11],45.2 g
same,Activity,[12],49.2 g
